pIC50: −log10 of the molar value.

The source of these data is ChEMBL document CHEMBL1255526, “Fused tricyclic pyrrolizinones that exhibit pseudo-irreversible blockade of the NK1 receptor” (Bioorg Med Chem Lett, 2010).

Data set [1] deals with T1, Substance-P receptor (Homo sapiens, UniProt P25103). Nature of the data set: Displacement of [125I]substance P from human NK1 receptor expressed in CHO cells. The data set is classed as cell-based. A digest of the protocol:
(§1)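 Radioligand binding: [125I]substance P displaced from human NK1 receptor expressed in CHO cells; IC50 determined. Also run with 50% serum added (human, dog, rhesus, rat or gerbil) to measure the serum shift.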
Background: In a radioligand displacement assay an active substance lowers the binding of a labelled ligand.

Data set [2] deals with T1, Substance-P receptor. Nature of the data set: Displacement of [125I]substance P from human NK1 receptor expressed in CHO cells in presence of 50% human serum. The data set is classed as cell-based. Summed up: as §1
Data set [3] in a line: Binding affinity to potassium channel IKr.
Data set [4] is described as follows: Binding affinity to calcium channel. A digest of the protocol:
(§2)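 Ion channel binding assay; IC50 values calculated for sodium channel and for calcium channel (Dlz site).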

The subject of data set [5] is Meriones unguiculatus. Nature of the data set: Inhibition of GR-73632-induced foot tapping in Mongolian gerbil at 1 mg/kg after 1 hr. The data set is classed as functional. Summed up:
(§3)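 Gerbils given antagonist at the dose and pretreatment time shown (1 mg/kg at 1 h, 3 mg/kg at 24 h); foot tapping then induced with the NK1 agonist GR73632. Read-out is % inhibition of tapping; ED50 or ID50 from dose–response.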

Data set [6] concerns the target T1, Substance-P receptor. The data set can be described thus: Antagonist activity at human recombinant NK1 receptor expressed in CHO cells assessed as remaining substance P level at 100 nM after 30 mins by [H3]-inositol phosphate release assay. The data set is classed as functional, cell-based. A digest of the protocol: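 CHO cells with recombinant human NK1 receptor, 2.5 × 10⁴ per well, plated overnight, then prelabelled overnight at 37 °C with [3H]-myo-inositol (10–25 Ci/mmol) in inositol-free medium with 0.02% BSA. LiCl 10 mM in HEPES-buffered inositol-free DMEM, 15 min. Antagonist at 100 nM or DMSO for 30 min, then substance P for 30 min. Stopped with formic acid. [3H]-inositol phosphate captured on yttrium silicate SPA beads, 2 h. Reported as % substance P response remaining.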

Data set [7] addresses T2, Nuclear receptor subfamily 1 group I member 2 (Homo sapiens, UniProt O75469).
T2 sequence (O75469 whole entry): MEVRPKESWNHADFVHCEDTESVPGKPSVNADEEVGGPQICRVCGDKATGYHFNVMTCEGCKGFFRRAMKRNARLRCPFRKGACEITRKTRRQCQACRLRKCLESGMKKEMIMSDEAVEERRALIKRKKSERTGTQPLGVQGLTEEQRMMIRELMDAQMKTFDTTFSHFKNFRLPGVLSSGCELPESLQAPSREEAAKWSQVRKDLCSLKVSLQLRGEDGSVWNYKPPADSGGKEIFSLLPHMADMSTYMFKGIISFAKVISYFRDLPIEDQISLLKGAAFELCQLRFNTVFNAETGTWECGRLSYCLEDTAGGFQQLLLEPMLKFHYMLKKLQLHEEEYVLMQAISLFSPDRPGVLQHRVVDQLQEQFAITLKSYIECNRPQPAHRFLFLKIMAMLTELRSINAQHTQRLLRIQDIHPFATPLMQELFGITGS
The data set can be described thus: Inhibition of human PXR induction.

The target in data set [8] is T3, PXR (nuclear receptor subfamily 1 group I member 2) (Homo sapiens, UniProt O75469).
T3 sequence (O75469 whole entry): T2 sequence (O75469 whole entry)
Nature of the data set: Inhibition of human PXR induction at 10 uM. Summed up: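 Human PXR induction measured at 10 µM compound, expressed as % of maximal induction.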

Data set [9] can be described thus: Binding affinity to sodium channel. Summed up: as §2
Data set [10] relates to Meriones unguiculatus. The data set can be described thus: Inhibition of GR-73632-induced foot tapping in Mongolian gerbil at 3 mg/kg after 24 hrs. The data set is classed as functional. Summed up:
as §3

The species entered for data set [11] is Meriones unguiculatus. The data set can be described thus: Inhibition of GR-73632-induced foot tapping in Mongolian gerbil after 24 hrs. In kind it is functional. Summed up:
as §3

In data set [12] the target is T1, Substance-P receptor. Nature of the data set: Displacement of [125I]substance P from human NK1 receptor expressed in CHO cells in presence of 50% dog serum. The data set is classed as cell-based. A digest of the protocol:
as §1

Data set [13] concerns the target T1, Substance-P receptor. The data set can be described thus: Displacement of [125I]substance P from human NK1 receptor expressed in CHO cells in presence of 50% rhesus monkey serum. The data set is classed as cell-based. A digest of the protocol:
as §1

Data set [14] concerns the target T1, Substance-P receptor. The data set can be described thus: Displacement of [125I]substance P from human NK1 receptor expressed in CHO cells in presence of 50% rat serum. The data set is classed as cell-based. Summed up: as §1
Data set [15] deals with T1, Substance-P receptor. The data set can be described thus: Displacement of [125I]substance P from human NK1 receptor expressed in CHO cells in presence of 50% mongolian gerbil serum. The data set is classed as cell-based. Summed up:
as §1

For data set [16], the species on record is Meriones unguiculatus. Nature of the data set: Inhibition of GR-73632-induced foot tapping in Mongolian gerbil after 1 hr. The data set is classed as functional. The note with it: read-out: ID50 (the source's name). A digest of the protocol: as §3
Data set [17] is described as follows: Metabolic stability in dog microsomes assessed as compound remaining after 60 mins. In kind it is ADME, Canis lupus familiaris, Microsome. The note with it: read-out: Stability. Summed up:
(§4)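 Compound incubated 60 min with liver microsomes from human, dog, rat or rhesus; % parent remaining measured.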

Data set [18] in a line: Metabolic stability in human microsomes assessed as compound remaining after 60 mins. In kind it is ADME, Microsome. The note with it: read-out: Stability. Summed up:
as §4

Data set [19] is described as follows: Metabolic stability in rat microsomes assessed as compound remaining after 60 mins. In kind it is ADME, Microsome. The note with it: read-out: Stability. A digest of the protocol: as §4
Data set [20] can be described thus: Metabolic stability in rhesus monkey microsomes assessed as compound remaining after 60 mins. The data set is classed as ADME, Macaca mulatta, Microsome. The note with it: read-out: Stability. Summed up:
as §4

A short description of data set [21]: Plasma clearance in rat. The data set is classed as ADME, organism-based.
The nature of data set [22]: Mean residence time in rat. The data set is classed as ADME, organism-based. The note with it: in vivo.
Data set [23] in a line: Volume of distribution in rat. In kind it is ADME, organism-based. Conditions: in vivo.
Data set [24] can be described thus: Oral bioavailability in rat. In kind it is ADME, organism-based. Conditions: in vivo.
Data set [25] in a line: Plasma clearance in dog. The data set is classed as ADME, organism-based, Canis lupus familiaris.
The target in another data set is Cytochrome P450 3A4 (Homo sapiens, UniProt P08684). Nature of the data set: Inhibition of CYP3A4. The data set is classed as ADME.
A further data set addresses Cytochrome P450 2D6 (Homo sapiens, UniProt P10635). The data set can be described thus: Inhibition of CYP2D6. In kind it is ADME.
The nature of data set [26]: Half life in rat. In kind it is ADME, organism-based. The note with it: in vivo.
A short description of data set [27]: Half life in dog. In kind it is ADME, organism-based, Canis lupus familiaris. Conditions: in vivo.
A further data set addresses Cytochrome P450 2C9 (Homo sapiens, UniProt P11712). Nature of the data set: Inhibition of CYP2C9. The data set is classed as ADME.
The nature of data set [28]: Ratio of drug level in brain to plasma in Mongolian gerbil. The data set is classed as ADME, Meriones unguiculatus. The note with it: read-out: BPR.

T1 sequence (P25103 whole entry): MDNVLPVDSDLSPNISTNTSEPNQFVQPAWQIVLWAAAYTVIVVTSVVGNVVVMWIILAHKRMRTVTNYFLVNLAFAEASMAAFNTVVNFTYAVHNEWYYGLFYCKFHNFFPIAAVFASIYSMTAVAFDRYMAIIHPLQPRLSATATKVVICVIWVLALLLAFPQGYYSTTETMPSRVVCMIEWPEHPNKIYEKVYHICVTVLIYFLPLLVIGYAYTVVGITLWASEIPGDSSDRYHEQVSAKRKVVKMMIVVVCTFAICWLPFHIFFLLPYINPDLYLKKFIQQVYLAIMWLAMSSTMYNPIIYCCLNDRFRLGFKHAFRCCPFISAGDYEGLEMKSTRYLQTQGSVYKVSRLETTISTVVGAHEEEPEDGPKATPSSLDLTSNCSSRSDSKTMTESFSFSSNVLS
Sequence of Cytochrome P450 2D6 (P10635 whole entry): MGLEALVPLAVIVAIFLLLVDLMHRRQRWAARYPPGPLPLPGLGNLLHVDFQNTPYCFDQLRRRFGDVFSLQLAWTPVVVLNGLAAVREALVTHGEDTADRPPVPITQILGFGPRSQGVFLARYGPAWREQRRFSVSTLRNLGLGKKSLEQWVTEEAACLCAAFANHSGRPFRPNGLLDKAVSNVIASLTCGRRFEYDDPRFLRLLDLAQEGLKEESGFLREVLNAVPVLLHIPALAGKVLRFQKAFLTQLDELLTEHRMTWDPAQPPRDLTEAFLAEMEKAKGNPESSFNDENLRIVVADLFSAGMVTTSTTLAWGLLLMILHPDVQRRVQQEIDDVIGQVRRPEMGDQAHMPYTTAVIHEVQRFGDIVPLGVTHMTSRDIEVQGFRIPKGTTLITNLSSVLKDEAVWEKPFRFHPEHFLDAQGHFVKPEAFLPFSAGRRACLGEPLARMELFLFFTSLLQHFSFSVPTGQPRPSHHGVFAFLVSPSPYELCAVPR
Sequence of Cytochrome P450 3A4 (P08684 whole entry): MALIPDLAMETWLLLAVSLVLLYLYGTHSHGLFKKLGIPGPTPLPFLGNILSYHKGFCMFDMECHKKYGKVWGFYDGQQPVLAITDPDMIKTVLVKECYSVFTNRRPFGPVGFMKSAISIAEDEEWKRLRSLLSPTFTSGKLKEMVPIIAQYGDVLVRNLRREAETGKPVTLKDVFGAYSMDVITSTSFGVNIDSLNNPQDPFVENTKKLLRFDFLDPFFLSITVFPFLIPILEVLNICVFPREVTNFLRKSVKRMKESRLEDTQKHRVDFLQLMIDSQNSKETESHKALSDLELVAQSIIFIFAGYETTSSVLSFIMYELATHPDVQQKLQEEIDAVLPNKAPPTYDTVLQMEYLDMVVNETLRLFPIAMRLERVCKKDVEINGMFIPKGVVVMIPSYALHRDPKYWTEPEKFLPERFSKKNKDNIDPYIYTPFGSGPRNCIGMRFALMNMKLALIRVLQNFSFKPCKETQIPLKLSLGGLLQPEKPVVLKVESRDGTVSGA
Sequence of Cytochrome P450 2C9 (P11712 whole entry): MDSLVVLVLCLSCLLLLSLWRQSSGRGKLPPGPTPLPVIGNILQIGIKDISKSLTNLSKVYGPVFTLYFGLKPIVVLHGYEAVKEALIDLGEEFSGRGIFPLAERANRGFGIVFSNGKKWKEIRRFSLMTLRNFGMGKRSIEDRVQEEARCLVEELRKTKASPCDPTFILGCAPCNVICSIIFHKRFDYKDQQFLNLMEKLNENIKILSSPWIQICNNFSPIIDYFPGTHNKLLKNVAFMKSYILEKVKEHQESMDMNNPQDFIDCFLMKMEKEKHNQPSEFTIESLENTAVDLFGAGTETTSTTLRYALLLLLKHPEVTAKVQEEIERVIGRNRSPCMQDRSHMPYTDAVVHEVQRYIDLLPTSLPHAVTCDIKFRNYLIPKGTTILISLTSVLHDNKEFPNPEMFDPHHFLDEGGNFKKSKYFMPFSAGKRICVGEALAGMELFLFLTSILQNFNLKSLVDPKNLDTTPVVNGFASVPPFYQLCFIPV

As usually defined, the pIC50 is the IC50 on a negative log10 scale, so that one unit is a factor of ten. For orientation: inhibition in vivo means the relative decrease from the control value, in per cent. As to `C[C@@H](O[C@H]1CN2C(=O)C3CN(C4=CC(=O)CC4)CC3[C@H]2[C@@H]1c1ccc(F)cc1)c1cc(C(F)(F)F)cc(C(F)(F)F)c1` (stereo in doubt; 18b) [FIRST ELUDED ISOMER], the negative-log IC50 (pIC50) at Substance-P receptor [1] is 10.05; at Substance-P receptor [2] it was 9.00; in [3], 6.14; in [4] it was 5.32. In addition, at 1 mg/kg the inhibition in vivo in the data set with Meriones unguiculatus [5] was 92%.
One may read the Emax as the maximal effect, on the per cent scale that the assay sets. Usually clearance stands for the volume of plasma or blood freed of the substance per unit of time. As usually defined, the MRT is a mean duration of stay, worked out from the concentration-time curve. Usually Vd stands for a proportionality between amount in the body and measured concentration, not a real space. Usually bioavailability stands for dose-corrected exposure relative to a reference, in per cent. By half-life is commonly meant the time in which the quantity being followed falls by half. In the case of `C[C@@H](O[C@H]1CN2C(=O)[C@H]3C[C@@](C)(O)C[C@H]3[C@H]2[C@@H]1c1ccc(F)cc1)c1cc(C(F)(F)F)cc(C(F)(F)F)c1`, the pIC50 is 10.21 at Substance-P receptor [1]; 9.15 at Substance-P receptor [2]; 5.08 in data set [7]; 5.61 in data set [3]; < 5.00 in data set [4]; < 5.00 in data set [9]. Further, the pIC50 at Substance-P receptor [12] was 8.82; at Substance-P receptor [13], 9.40; on Substance-P receptor [14] it was 9.40; at Substance-P receptor [15], 8.72; against Cytochrome P450 3A4 it was 4.64; against Cytochrome P450 2D6 it was 4.76. On Cytochrome P450 2C9, this compound showed a pIC50 of 4.37. The Activity on Substance-P receptor [6] was 3%. The maximal effect (Emax) at 10 µM in data set [8] was 37%. This compound also gave an inhibition in vivo at 3 mg/kg in the data set with Meriones unguiculatus [10] of 100%. Besides, the ED50 in the data set listed under Meriones unguiculatus [11] (read-out: ED50), in the data set listed under Meriones unguiculatus [11] (read-out: ID50 (the source's name)) and in the data set filed under Meriones unguiculatus [16] was 0.02 mg/kg each time. Also, the remaining at 1 h in data set [17] turned out to be 90%; in data set [18], 96%; in data set [19], 96%; in [20], 99%. The results for the clearance in data set [21] and in data set [25] were 3.24 mL/min/kg and 0.5 mL/min/kg, respectively. This compound also had a mean residence time MRT in [22] of 4.67 h. The compound also gave a Vd in data set [23] of 4.03 L/kg. In addition, the bioavailability in data set [24] turned out to be 88.8%. In addition, the half-life in [26] is 14.6 h; in data set [27], 58 h. Also, the Kp in [28] came to 0.5.
For the compound `C[C@@H](O[C@H]1CN2C(=O)[C@H]3C[C@@H](O)C[C@H]3[C@H]2[C@@H]1c1ccc(F)cc1)c1cc(C(F)(F)F)cc(C(F)(F)F)c1`, the values for the pIC50 (on Substance-P receptor [1]; at Substance-P receptor [2]; in data set [7]) were 10.22, 9.11 and 5.35, respectively. Moreover, the Activity at Substance-P receptor [6] was 3%. In data set [8], this compound gave an Emax at 10 µM of 65%. In the data set on Meriones unguiculatus [10], this compound showed an inhibition in vivo at 3 mg/kg of 100%. The compound further displayed an inhibition in vivo at 1 mg/kg in the data set with Meriones unguiculatus [5] of 100%.
